The target in one assay is T1, JMJD2E (Homo sapiens, UniProt B2RXH2).
T1 sequence (B2RXH2 1-337): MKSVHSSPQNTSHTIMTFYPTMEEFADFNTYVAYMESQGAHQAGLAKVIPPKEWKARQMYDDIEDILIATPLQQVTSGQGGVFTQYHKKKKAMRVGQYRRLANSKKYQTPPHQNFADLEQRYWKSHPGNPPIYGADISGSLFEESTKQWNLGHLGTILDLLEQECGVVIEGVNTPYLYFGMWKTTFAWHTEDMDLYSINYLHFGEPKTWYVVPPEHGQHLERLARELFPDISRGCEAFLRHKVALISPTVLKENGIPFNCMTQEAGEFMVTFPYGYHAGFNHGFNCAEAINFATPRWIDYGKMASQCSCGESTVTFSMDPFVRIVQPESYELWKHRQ
Kind of assay: MALDI-TOF MS based demethylation assay, JMJD2E. Format: biochemical. An outline of the steps:
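Enzyme: human JMJD2E catalytic domain (residues 1-337), expressed in E. coli as N-terminal His6-tagged protein and purified by Ni-affinity chromatography. Quenched reaction mixtures are mixed with α-cyano-4-hydroxycinnamic acid matrix and analysed by MALDI-TOF MS. Percentage demethylation comes from the relative intensities of the peptide methylation states. IC50 is derived from how percentage demethylation varies across inhibitor concentrations.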

The target in another assay is T2, JMJD2A (Homo sapiens, UniProt O75164).
T2 sequence (O75164 1-1064): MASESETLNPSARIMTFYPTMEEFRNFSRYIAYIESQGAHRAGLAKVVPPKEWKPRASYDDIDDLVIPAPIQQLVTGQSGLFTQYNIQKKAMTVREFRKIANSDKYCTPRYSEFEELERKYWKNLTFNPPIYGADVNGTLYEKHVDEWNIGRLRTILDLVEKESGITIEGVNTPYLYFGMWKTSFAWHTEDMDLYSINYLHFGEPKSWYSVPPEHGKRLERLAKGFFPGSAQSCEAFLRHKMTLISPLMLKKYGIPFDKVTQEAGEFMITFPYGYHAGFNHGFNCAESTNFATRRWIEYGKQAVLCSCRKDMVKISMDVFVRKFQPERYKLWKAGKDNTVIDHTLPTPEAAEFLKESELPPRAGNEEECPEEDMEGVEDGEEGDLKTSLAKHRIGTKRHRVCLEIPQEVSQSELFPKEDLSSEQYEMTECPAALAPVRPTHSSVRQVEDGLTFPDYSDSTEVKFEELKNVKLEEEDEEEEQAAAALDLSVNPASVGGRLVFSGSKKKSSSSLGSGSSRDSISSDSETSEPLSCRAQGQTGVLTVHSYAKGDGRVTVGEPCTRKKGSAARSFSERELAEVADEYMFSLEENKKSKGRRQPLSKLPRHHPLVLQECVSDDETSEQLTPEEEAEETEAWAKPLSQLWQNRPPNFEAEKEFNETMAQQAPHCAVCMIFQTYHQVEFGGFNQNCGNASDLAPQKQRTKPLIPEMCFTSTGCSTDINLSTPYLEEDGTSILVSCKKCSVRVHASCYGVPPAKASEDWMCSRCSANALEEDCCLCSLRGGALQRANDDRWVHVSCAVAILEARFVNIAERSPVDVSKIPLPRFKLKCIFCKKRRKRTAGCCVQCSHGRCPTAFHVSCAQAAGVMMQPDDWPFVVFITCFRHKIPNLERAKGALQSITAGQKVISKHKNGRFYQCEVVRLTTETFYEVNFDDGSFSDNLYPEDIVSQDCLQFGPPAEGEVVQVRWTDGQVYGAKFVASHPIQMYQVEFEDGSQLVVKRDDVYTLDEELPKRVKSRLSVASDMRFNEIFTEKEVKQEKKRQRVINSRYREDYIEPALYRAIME
In words: MALDI-TOF MS based demethylation assay, JMJD2A. Format: biochemical.

Another assay deals with PHD2 (Homo sapiens, UniProt Q9GZT9). In words: PHD2 biochemical activity assay. The conditions noted are these: hydroxylation of CODD peptide substrate, MALDI-TOF MS.
PHD2, sequence (Q9GZT9 whole entry): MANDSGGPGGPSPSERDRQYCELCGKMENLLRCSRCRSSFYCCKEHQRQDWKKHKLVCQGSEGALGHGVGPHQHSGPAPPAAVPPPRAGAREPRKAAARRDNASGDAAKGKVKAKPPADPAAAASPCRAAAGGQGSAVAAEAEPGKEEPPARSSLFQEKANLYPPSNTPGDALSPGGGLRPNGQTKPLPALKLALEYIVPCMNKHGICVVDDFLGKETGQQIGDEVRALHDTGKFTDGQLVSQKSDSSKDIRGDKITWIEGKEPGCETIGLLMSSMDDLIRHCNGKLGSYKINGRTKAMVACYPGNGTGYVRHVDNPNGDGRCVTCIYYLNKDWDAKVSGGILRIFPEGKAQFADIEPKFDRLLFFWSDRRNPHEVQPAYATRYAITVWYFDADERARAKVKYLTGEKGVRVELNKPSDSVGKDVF
Another assay concerns the target FIH (Homo sapiens, UniProt Q9NWT6). In words: FIH MALDI-TOF hydroxylation assay. Format: biochemical.

FIH, sequence (Q9NWT6 whole entry): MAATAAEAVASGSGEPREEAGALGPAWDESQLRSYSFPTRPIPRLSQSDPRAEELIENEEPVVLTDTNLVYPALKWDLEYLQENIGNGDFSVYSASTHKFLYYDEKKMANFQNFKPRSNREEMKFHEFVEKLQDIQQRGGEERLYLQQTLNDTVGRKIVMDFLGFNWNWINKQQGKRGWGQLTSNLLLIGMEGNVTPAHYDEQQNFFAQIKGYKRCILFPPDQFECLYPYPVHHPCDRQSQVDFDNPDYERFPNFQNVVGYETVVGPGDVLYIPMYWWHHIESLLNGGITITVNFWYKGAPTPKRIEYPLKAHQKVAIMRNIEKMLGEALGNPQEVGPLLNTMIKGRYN

Take `O=C(O)C(=O)N[C@H](Cc1ccc(OS(=O)(=O)c2ccccc2)cc1)C(=O)O` [7d]: the IC50 against JMJD2E worked out at 43 µM; against JMJD2A, 17 µM.

For the compound `O=C(O)C(=O)N[C@H](Cc1ccc(OS(=O)(=O)c2ccc(Br)cc2)cc1)C(=O)O` [7f], the “inhibitory activity toward PHD2 (in words)” value against PHD2 was “No inhibitory activity”. The IC50 against FIH stood at 60.2 µM.

On to `O=C(O)CNC(=O)C(=O)O` [1a, N-oxalylglycine, reference compound], for which, on PHD2, the “inhibitory activity toward PHD2 (in words)” value is recorded as “potent inhibitor of PHD2”.

For the compound `O=C(O)C(=O)N[C@H](Cc1ccc(OS(=O)(=O)c2ccc(F)cc2)cc1)C(=O)O` [7e], the “inhibitory activity toward PHD2 (in words)” value against PHD2 was “No inhibitory activity”.

Take `CC(C)(C)c1ccc(S(=O)(=O)Oc2ccc(C[C@@H](NC(=O)C(=O)O)C(=O)O)cc2)cc1` [7c]: the “inhibitory activity toward PHD2 (in words)” value against PHD2 is “No inhibitory activity”. The same compound registered an IC50 at FIH of 37.2 µM. Further, on FIH (comparison of JMJD2E FDH IC50 and FIH MALDI-TOF IC50), the “selectivity of inhibition (JMJD2E) with regard to FIH” value is recorded as “relatively low”.

Compound `O=C(O)C(=O)N[C@H](Cc1ccc(OCc2ccccc2[N+](=O)[O-])cc1)C(=O)O` [10k] displayed an IC50 against JMJD2E of 47 µM.

Source of the values: paper PMC2825117 (Journal of Medicinal Chemistry, 2010).
